Test results as given in ChEMBL document CHEMBL5244249, “Discovery of tofacitinib derivatives as orally active antitumor agents based on the scaffold hybridization strategy” (Eur J Med Chem, 2020).

Legend:
MGC-803 = assay: Antiproliferative activity against human MGC-803 cells assessed as inhibition of cell growth incubated for 72 hrs by MTT assay; format: functional, cell-based; details: MGC-803, 72 h
How it was run: (§1)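 Antiproliferative screen in gastric cancer lines MGC-803, HGC-27 and BGC-823 by MTT assay; IC50 reported as mean ± SD.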

HGC-27 = assay: Antiproliferative activity against human HGC-27 cells assessed as inhibition of cell growth incubated for 72 hrs by MTT assay; format: functional, cell-based; details: HGC-27, 72 h; how it was run: as §1
BGC-823 = assay: Antiproliferative activity against human BGC-823 cells assessed as inhibition of cell growth incubated for 72 hrs by MTT assay; format: functional, cell-based; details: BGC-823, 72 h; how it was run: as §1
[1] = Cytotoxicity against human GES1 cells assessed as inhibition of cell growth incubated for 72 hrs by MTT assay; format: toxicity, cell-based
NCI-H1975 = assay: Antiproliferative activity against human NCI-H1975 cells assessed as inhibition of cell growth incubated for 72 hrs by MTT assay; format: functional, cell-based; details: NCI-H1975, 72 h
PC-9 = assay: Antiproliferative activity against human PC-9 cells assessed as inhibition of cell growth incubated for 72 hrs by MTT assay; format: functional, cell-based; details: PC-9, 72 h
MCF7 = assay: Antiproliferative activity against human MCF7 cells assessed as inhibition of cell growth incubated for 72 hrs by MTT assay; format: functional, cell-based; details: MCF7, 72 h

Molecule `Cc1nc2nc(SCc3ccc(Cl)cc3)nn2c(N2CC[C@@H](C)[C@@H](N(C)c3ncnc4[nH]ccc34)C2)c1C` has an IC50 (MGC-803) of 90.5 µM, an IC50 (HGC-27) of over 100 µM and an IC50 (BGC-823) of over 100 µM. The IC50 at 72 h [1] was 99.2 µM.

For `Cc1ccc(CSc2nc3nc(C)cc(N4CC[C@@H](C)[C@@H](N(C)c5ncnc6[nH]ccc56)C4)n3n2)cc1`, the IC50 (MGC-803) was 5.86 µM, the IC50 (HGC-27) was 15.2 µM and the IC50 (BGC-823) was 69.5 µM. It also gave an IC50 at 72 h [1] of 82.5 µM.

`O=c1[nH]cc(F)c(=O)[nH]1` [FLUOROURACIL] showed an IC50 (MGC-803) of 3.79 µM, an IC50 (NCI-H1975) of 2.67 µM and an IC50 (PC-9) of 3.25 µM. For the same molecule, the IC50 (MCF7) was 4.76 µM, the IC50 (HGC-27) was 5.75 µM and the IC50 (BGC-823) was 5.89 µM. It also gave an IC50 at 72 h [1] of 2.37 µM.

Molecule `C[C@@H]1CCN(C(=O)CC#N)C[C@@H]1N(C)c1ncnc2[nH]ccc12` [TOFACITINIB] has an IC50 (MGC-803) of over 100 µM, an IC50 (NCI-H1975) of over 100 µM and an IC50 (PC-9) of over 100 µM. It also gave an IC50 (MCF7) of over 100 µM.

In the case of `Cc1cc(N2CC[C@@H](C)[C@@H](N(C)c3ncnc4[nH]ccc34)C2)n2nc(SCc3cc(Cl)ccc3Cl)nc2n1`, the IC50 (MGC-803) is reported as 9.85 µM, the IC50 (HGC-27) is reported as 19.2 µM and the IC50 (BGC-823) is reported as 18.9 µM. It also gave an IC50 at 72 h [1] of 87.5 µM.

Work on `Cc1cc(N2CC[C@@H](C)[C@@H](N(C)c3ncnc4[nH]ccc34)C2)n2nc(SCc3cc(=O)oc4c3ccc3ccccc34)nc2n1` yielded an IC50 (MGC-803) of over 100 µM, an IC50 (HGC-27) of over 100 µM and an IC50 (BGC-823) of over 100 µM. For the same molecule, the IC50 at 72 h [1] was over 100 µM.

With `Cc1cc(N2CC[C@@H](C)[C@@H](N(C)c3ncnc4[nH]ccc34)C2)n2nc(SCc3ccc(F)cc3)nc2n1` the IC50 (MGC-803) was 11.9 µM, the IC50 (HGC-27) was 26 µM and the IC50 (BGC-823) was 44.3 µM. The IC50 at 72 h [1] was 12.3 µM.

Molecule `Cc1cc(N2CC[C@@H](C)[C@@H](N(C)c3ncnc4[nH]ccc34)C2)n2nc(SCc3csc4ccc(Cl)cc34)nc2n1` has an IC50 (MGC-803) of over 100 µM, an IC50 (HGC-27) of over 100 µM and an IC50 (BGC-823) of over 100 µM. For the same molecule, the IC50 at 72 h [1] was over 100 µM.

`Cc1cc(N2CC[C@@H](C)[C@@H](N(C)c3ncnc4[nH]ccc34)C2)n2nc(SCc3ccc(Br)cc3)nc2n1` gave an IC50 (MGC-803) of 4.02 µM, an IC50 (HGC-27) of 19.5 µM and an IC50 (BGC-823) of 28 µM. For the same molecule, the IC50 at 72 h [1] was 55.6 µM.

`Cc1cc(N2CC[C@@H](C)[C@@H](N(C)c3ncnc4[nH]ccc34)C2)n2nc(SCc3ccccc3)nc2n1` showed an IC50 (MGC-803) of 5.87 µM, an IC50 (HGC-27) of 13.9 µM and an IC50 (BGC-823) of 14.3 µM. It also gave an IC50 at 72 h [1] of 67.2 µM.

Molecule `COc1ccc(CSc2nc3nc(C)cc(N4CC[C@@H](C)[C@@H](N(C)c5ncnc6[nH]ccc56)C4)n3n2)cc1` has an IC50 (MGC-803) of 15.2 µM, an IC50 (HGC-27) of 18.2 µM and an IC50 (BGC-823) of 69.9 µM. The IC50 at 72 h [1] was over 100 µM.

Work on `Cc1cc(N2CC[C@@H](C)[C@@H](N(C)c3ncnc4[nH]ccc34)C2)n2nc(SCCCc3ccccc3)nc2n1` yielded an IC50 (MGC-803) of over 100 µM, an IC50 (HGC-27) of over 100 µM and an IC50 (BGC-823) of over 100 µM. It also gave an IC50 at 72 h [1] of over 100 µM.

Molecule `C[C@@H]1CCN(c2c3c(nc4ncnn24)CCC3)C[C@@H]1N(C)c1ncnc2[nH]ccc12` has an IC50 (MGC-803) of 55.9 µM, an IC50 (HGC-27) of 50.5 µM and an IC50 (BGC-823) of over 100 µM. The IC50 at 72 h [1] was over 100 µM.

Molecule `Cc1cc(N2CC[C@@H](C)[C@@H](N(C)c3ncnc4[nH]ccc34)C2)n2ncnc2n1` has an IC50 (MGC-803) of 4.35 µM, an IC50 (NCI-H1975) of 22.2 µM and an IC50 (PC-9) of 20.9 µM. The IC50 (MCF7) was 33.8 µM, the IC50 (HGC-27) was 11.3 µM and the IC50 (BGC-823) was 67.4 µM. The IC50 at 72 h [1] was 57.9 µM.

In the case of `Cc1cc(N2CC[C@@H](C)[C@@H](N(C)c3ncnc4[nH]ccc34)C2)n2nc(SCCc3ccccc3)nc2n1`, the IC50 (MGC-803) is reported as 6.19 µM, the IC50 (HGC-27) is reported as 11.8 µM and the IC50 (BGC-823) is reported as 28 µM. The IC50 at 72 h [1] was 66.2 µM.

For `Cc1cc(N2CC[C@@H](C)[C@@H](N(C)c3ncnc4[nH]ccc34)C2)n2nc(SCc3ccc(F)c(Cl)c3)nc2n1`, the IC50 (MGC-803) was 52 µM, the IC50 (HGC-27) was over 100 µM and the IC50 (BGC-823) was 98.9 µM. The IC50 at 72 h [1] was over 100 µM.

With `C#CCSc1nc2nc(C)cc(N3CC[C@@H](C)[C@@H](N(C)c4ncnc5[nH]ccc45)C3)n2n1` the IC50 (MGC-803) was 18.1 µM, the IC50 (HGC-27) was 35.1 µM and the IC50 (BGC-823) was 62.1 µM. It also gave an IC50 at 72 h [1] of over 100 µM.

Work on `C[C@@H]1CCN(c2cc(-c3ccccc3)nc3ncnn23)C[C@@H]1N(C)c1ncnc2[nH]ccc12` yielded an IC50 (MGC-803) of 84.9 µM, an IC50 (HGC-27) of over 100 µM and an IC50 (BGC-823) of over 100 µM. The IC50 at 72 h [1] was over 100 µM.

In the case of `Cc1cc(N2CC[C@@H](C)[C@@H](N(C)c3ncnc4[nH]ccc34)C2)n2nc(SCc3ccccc3Br)nc2n1`, the IC50 (MGC-803) is reported as 27 µM, the IC50 (HGC-27) is reported as 21.3 µM and the IC50 (BGC-823) is reported as 81.1 µM. For the same molecule, the IC50 at 72 h [1] was over 100 µM.

With `CCCCCc1c(C)nc2nc(SCc3ccc(Cl)cc3)nn2c1N1CC[C@@H](C)[C@@H](N(C)c2ncnc3[nH]ccc23)C1` the IC50 (MGC-803) was over 100 µM, the IC50 (HGC-27) was over 100 µM and the IC50 (BGC-823) was 32.3 µM. The IC50 at 72 h [1] was over 100 µM.

In the case of `CCCSc1nc2nc(C)cc(N3CC[C@@H](C)[C@@H](N(C)c4ncnc5[nH]ccc45)C3)n2n1`, the IC50 (MGC-803) is reported as 15.5 µM, the IC50 (HGC-27) is reported as 20.9 µM and the IC50 (BGC-823) is reported as 51.2 µM. It also gave an IC50 at 72 h [1] of 67.1 µM.

`Cc1cc(N2CC[C@@H](C)[C@@H](N(C)c3ncnc4[nH]ccc34)C2)n2nc(SCC3CC3)nc2n1` gave an IC50 (MGC-803) of 9.54 µM, an IC50 (HGC-27) of 21.4 µM and an IC50 (BGC-823) of 36.5 µM. It also gave an IC50 at 72 h [1] of 27.9 µM.

For `Cc1cc(N2CC[C@@H](C)[C@@H](N(C)c3ncnc4[nH]ccc34)C2)n2nc(SCc3ccc(Cl)cc3)nc2n1`, the IC50 (MGC-803) was 16 µM, the IC50 (HGC-27) was 18.4 µM and the IC50 (BGC-823) was 26.3 µM. The IC50 at 72 h [1] was over 100 µM.

In the case of `CCc1cc(N2CC[C@@H](C)[C@@H](N(C)c3ncnc4[nH]ccc34)C2)n2ncnc2n1`, the IC50 (MGC-803) is reported as 80.2 µM, the IC50 (HGC-27) is reported as over 100 µM and the IC50 (BGC-823) is reported as 82.2 µM. For the same molecule, the IC50 at 72 h [1] was over 100 µM.

With `Cc1cc(N2CC[C@@H](C)[C@@H](N(C)c3ncnc4[nH]ccc34)C2)n2nc(SCC3CCCCC3)nc2n1` the IC50 (MGC-803) was 9.17 µM, the IC50 (HGC-27) was 11.5 µM and the IC50 (BGC-823) was 16.3 µM. The IC50 at 72 h [1] was 98.2 µM.

Molecule `Cc1cc(N2CC[C@@H](C)[C@@H](N(C)c3ncnc4[nH]ccc34)C2)n2nc(SCc3nc4ccccc4[nH]3)nc2n1` has an IC50 (MGC-803) of 21.2 µM, an IC50 (HGC-27) of over 100 µM and an IC50 (BGC-823) of over 100 µM. It also gave an IC50 at 72 h [1] of 40.2 µM.

`C=CCSc1nc2nc(C)cc(N3CC[C@@H](C)[C@@H](N(C)c4ncnc5[nH]ccc45)C3)n2n1` gave an IC50 (MGC-803) of 32.5 µM, an IC50 (HGC-27) of 35.2 µM and an IC50 (BGC-823) of 40.9 µM. It also gave an IC50 at 72 h [1] of over 100 µM.

`Cc1cc(N2CC[C@@H](C)[C@@H](N(C)c3ncnc4[nH]ccc34)C2)n2nc(SCc3ccc([N+](=O)[O-])cc3)nc2n1` gave an IC50 (MGC-803) of 26.9 µM, an IC50 (HGC-27) of 29.4 µM and an IC50 (BGC-823) of 59.6 µM. The IC50 at 72 h [1] was 36.6 µM.
